# From ChEMBL document CHEMBL3632540, “Ynamide Click chemistry in development of triazole VEGFR2 TK modulators” (Eur J Med Chem, 2015)
# pIC50: −log10 of the molar value.
# Key:
# [1] = biological target: Vascular endothelial growth factor receptor 2 (Homo sapiens, UniProt P35968); assay: Inhibition of GST-tagged human recombinant VEGFR2 kinase expressed in Sf9 insect cells by radiometric protein kinase assay; details: for pIC50: read-out: IC50; for IC50: sf9
# Procedure, shortened: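 Human VEGFR2 kinase made as GST fusion in Sf9 cells, purified on GSH-agarose, purity checked by SDS-PAGE/silver stain, identity confirmed by mass spectrometry.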
# [2] = Cytotoxicity against human HuH7 cells incubated for 72 hrs by SRB assay; assay type: functional, cell-based, Huh-7; details: for pIC50: Homo sapiens, Huh-7, 72 h, read-out: IC50
# Procedure, shortened: (§1)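 HCC lines kept in DMEM with 10% FBS, L-glutamine, nonessential amino acids and penicillin/streptomycin at 37 °C, 5% CO2, STR-authenticated. Seeded at 2000 cells/well (Huh7) or 1000 cells/well (Mahlavu); serial dilutions added 24 h later, DMSO control. After 72 h, TCA-fixed, SRB-stained, dye solubilized in 10 mM Tris base, A515 read. Triplicates, normalized to DMSO.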
# [3] = Cytotoxicity against human Mahlavu cells incubated for 72 hrs by SRB assay; assay type: functional, cell-based; procedure, shortened: as §1
# Sequence of Vascular endothelial growth factor receptor 2 (P35968 whole entry, the tested form may be a part): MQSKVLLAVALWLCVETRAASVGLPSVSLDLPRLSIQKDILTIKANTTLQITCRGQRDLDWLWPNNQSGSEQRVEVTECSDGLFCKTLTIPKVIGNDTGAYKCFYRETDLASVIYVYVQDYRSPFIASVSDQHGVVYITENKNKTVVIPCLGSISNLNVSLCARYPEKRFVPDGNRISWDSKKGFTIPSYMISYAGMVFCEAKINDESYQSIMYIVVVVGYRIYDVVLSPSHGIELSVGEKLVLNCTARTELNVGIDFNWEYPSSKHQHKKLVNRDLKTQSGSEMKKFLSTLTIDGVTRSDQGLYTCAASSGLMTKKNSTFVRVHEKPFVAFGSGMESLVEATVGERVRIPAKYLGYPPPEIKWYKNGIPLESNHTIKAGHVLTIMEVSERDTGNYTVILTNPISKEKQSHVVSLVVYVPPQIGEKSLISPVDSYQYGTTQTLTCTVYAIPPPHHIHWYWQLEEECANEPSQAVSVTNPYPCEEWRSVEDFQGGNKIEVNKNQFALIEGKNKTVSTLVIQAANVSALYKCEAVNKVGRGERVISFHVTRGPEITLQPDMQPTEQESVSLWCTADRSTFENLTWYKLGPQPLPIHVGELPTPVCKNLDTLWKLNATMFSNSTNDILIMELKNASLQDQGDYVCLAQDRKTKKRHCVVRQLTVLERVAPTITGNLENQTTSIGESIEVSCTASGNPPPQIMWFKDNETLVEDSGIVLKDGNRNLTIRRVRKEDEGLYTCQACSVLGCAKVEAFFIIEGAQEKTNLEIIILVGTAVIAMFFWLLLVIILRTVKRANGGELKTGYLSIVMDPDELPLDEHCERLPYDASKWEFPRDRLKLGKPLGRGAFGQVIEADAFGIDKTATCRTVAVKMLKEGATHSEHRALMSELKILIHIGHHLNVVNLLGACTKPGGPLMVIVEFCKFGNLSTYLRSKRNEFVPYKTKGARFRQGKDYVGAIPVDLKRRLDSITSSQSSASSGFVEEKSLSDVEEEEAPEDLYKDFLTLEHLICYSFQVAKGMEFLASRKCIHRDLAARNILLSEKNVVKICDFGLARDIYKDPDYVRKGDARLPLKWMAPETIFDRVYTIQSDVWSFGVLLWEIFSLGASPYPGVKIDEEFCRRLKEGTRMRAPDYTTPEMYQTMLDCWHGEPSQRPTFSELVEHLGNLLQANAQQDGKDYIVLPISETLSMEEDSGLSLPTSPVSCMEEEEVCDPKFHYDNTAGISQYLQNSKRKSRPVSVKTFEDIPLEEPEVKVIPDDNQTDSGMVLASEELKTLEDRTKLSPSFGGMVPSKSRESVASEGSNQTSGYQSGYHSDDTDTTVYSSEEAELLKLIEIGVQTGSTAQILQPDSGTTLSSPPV
pIC50 [1],IC50 [1],SMILES,pIC50 [2],pIC50 [3],IC50 ([2]; huh-7)
< 4.00,,CCS(=O)(=O)c1ccc(OC)c(Nc2cn(-c3ccc(NC(N)=O)c(-c4cccc5ccccc45)c3)nn2)c1,,4.55,Not Active
5.16,,CCS(=O)(=O)c1ccc(OC)c(Nc2cn(-c3ccc(O)c(-c4ccccn4)c3)nn2)c1,4.75,4.86,
,Not Active,CCS(=O)(=O)c1ccc(OC)c(Nc2cn(-c3cc(-c4ccccc4)nc(-c4ccccc4)n3)nn2)c1,,,
4.38,,CCS(=O)(=O)c1ccc(OC)c(Nc2cn(-c3cccc(-c4ccccn4)c3)nn2)c1,,,

# Continued, molecule first:
SMILES,pIC50 [1],IC50 [1],pIC50 [2],pIC50 [3],IC50 ([2]; huh-7)
CCS(=O)(=O)c1ccc(OC)c(Nc2cn(-c3ccc(O)c(-c4cc[nH]c4)c3)nn2)c1,4.40,,4.73,4.92,
CCS(=O)(=O)c1ccc(OC)c(Nc2cn(-c3ccc(O)c(-c4cccnc4)c3)nn2)c1,,Not Active,,,
CCS(=O)(=O)c1ccc(OC)c(Nc2cn(-c3cccc(-c4cccnc4)c3)nn2)c1,< 4.00,,4.89,4.93,
